# WT yeast gro inh: growth inhibition of WT yeast, mitochondrial fusion screen | AID 1362 | hit rate 2.1% among 190,000 | mitochondrial fusion phenotypic screen, WT strain | inhibition, % at 10 µM; in the data active means inhibition above about 58%; tested in S. cerevisiae
# ABCB1 inh: blocks JC-1 efflux by human ABCB1 transporter. P08183. CCRF-Adr cells, flow cytometry. inhibition, % at 6.6 µM. hit rate 0.067% among 190,000. AID 1326; in the data active means inhibition above about 40%;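 further: 0% = vehicle and 100% = reference inhibitor; higher value means more JC-1 retained so stronger ABCB1 efflux block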
# ABCG2 block: inhibitors of human ABCG2 transporter, ABCB1 counter-screen; inhibition, % at 6.6 µM; Q9UNQ0; hit rate 0.1% among 190,000; IgMXP3 cells, JC-1 efflux, flow cytometry;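 active means inhibition above 80%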;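 further: 0% = DMSO and 100% = nicardipine control wells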
# Target sequence (Q9UNQ0 whole entry, looked up): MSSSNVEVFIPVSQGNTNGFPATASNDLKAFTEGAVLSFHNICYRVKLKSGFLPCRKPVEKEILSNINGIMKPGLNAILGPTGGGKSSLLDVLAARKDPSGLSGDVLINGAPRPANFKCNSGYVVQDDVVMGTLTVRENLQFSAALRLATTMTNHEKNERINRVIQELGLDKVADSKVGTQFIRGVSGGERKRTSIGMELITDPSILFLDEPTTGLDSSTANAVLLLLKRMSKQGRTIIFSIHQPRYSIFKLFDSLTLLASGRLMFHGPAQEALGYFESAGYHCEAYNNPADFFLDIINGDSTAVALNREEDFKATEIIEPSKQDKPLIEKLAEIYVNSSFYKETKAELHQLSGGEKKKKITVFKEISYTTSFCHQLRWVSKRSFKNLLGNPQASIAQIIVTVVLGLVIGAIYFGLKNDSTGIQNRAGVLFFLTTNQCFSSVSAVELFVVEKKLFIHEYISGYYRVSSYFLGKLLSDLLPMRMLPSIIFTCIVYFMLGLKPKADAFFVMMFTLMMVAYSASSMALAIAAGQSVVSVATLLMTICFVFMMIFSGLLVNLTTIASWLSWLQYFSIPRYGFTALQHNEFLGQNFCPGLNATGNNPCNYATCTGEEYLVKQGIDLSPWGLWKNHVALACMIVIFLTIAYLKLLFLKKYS
#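 Incubation: cells with compound and JC-1, 10 min at 25 °C, rotating, no wash / Test system: IgMXP3 (ABCG2) plus far-red-tagged CCRF-Adr (ABCB1) cells / Compound dosing: one concentration, 6.6 µM final / Also added: JC-1 fluorescent substrate / Evaluation: efflux inhibition in percent versus controls / Detection: flow cytometry, 530 nm JC-1 signal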
# MEKK2mut PB1 HTS: signal of MEK5 binding to mutant human MEKK2 PB1 domain; bead flow cytometry, Alexa488-MEK5 binding to MEKK2 mutant; percent response, % at 10 µM; hit rate 0.35% among 290,000; in the data active means percent response above about 24%, passing the limit was not always enough
# MEKK2wt PB1 HTS: raises or lowers MEK5 binding to wildtype human MEKK2 PB1 domain | hit rate 1.1% among 290,000 | binding response (% of control), % at 10 µM | bead flow cytometry, Alexa488-MEK5 binding to MEKK2 WT; actives lie on both sides | AID 1531; in the data active means binding response below about 67% or above about 130%
# MEKK3 PB1 HTS: raises or lowers MEK5 binding to the human MEKK3 PB1 domain; hit rate 1.4% among 290,000; AID 1529; Q99759; binding response (% of control), % at 10 µM; bead-based flow cytometry, Alexa488-MEK5 binding to MEKK3; actives lie on both sides; 0 = blocked by unlabeled MEK5, 100 = vehicle;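 active means binding response more than 3 SD above or below the average of its plate-row segment, actives on both sides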;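 further: Alexa488 bead fluorescence after subtracting the streptavidin-only scavenger bead signal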
# * hit, by the source's call; . = not tested or not shown; [ ] = another dose, or the depositor's remark. This is a sample that favours compounds with a hit; in the whole collection about 3.5% have one here.
SMILES,WT yeast gro inh,ABCB1 inh,ABCG2 block,MEKK2mut PB1 HTS,MEKK2wt PB1 HTS,MEKK3 PB1 HTS
COc1ccc(OC)c(C2C=C(C34CC5CC(CC(C5)C3)C4)NC(=S)N2)c1 (configuration not stated),76*,0,-1,-2,89,94
Cc1nsc2c1ccc1ccccc12,4,0,-1,-16,89,102
O=C(O)C1Nc2c(Cl)cc(Cl)c(Cl)c2C2C=CCC12 (configuration not stated),.,.,.,1,101,107
COc1cc(-c2nc(-c3cccc(C)c3)no2)cc(OC)c1OC,66*,2,13,1,103,108
CC1CCCN(c2nc3c(c(=O)n(C)c(=O)n3C)n2CCSc2nc3ccccc3o2)C1 (configuration not stated),-12,3,6,0,101,101
O=C1/C(=C/c2ccncc2)CCC/C1=C\c1ccncc1,64*,0,1,-8,86,89
Cc1ccc(C(=O)N/C(=C\c2ccc(-c3ccc([N+](=O)[O-])cc3)o2)C(=O)NC2CCS(=O)(=O)C2)cc1 (configuration not stated),0,-1,40,8,4.0*,98
Cc1ccc(NC(=O)c2ccc3ncsc3c2)cc1S(=O)(=O)N(C)C,.,.,.,-14,92,84
Nc1nn(-c2ccccc2)c(N)c1N=Nc1ccccc1F,24,1,14,0,102,129*
O=C(CN1C2CCCC1CC(NC(=O)c1ccccc1)C2)Nc1nccs1 (configuration not stated),-8,4,8,3,111,120
COc1ccc(Oc2ncc(CN3CCN(c4ccccc4)CC3)s2)cc1,28,0,0,8,106,106
C=C(C)COc1ccc(-c2[nH]ncc2-c2ccc(Br)cc2)c(O)c1,95*,0,9,1,105,107
Cc1sc2nc(SCC(=O)N(C)c3ccccc3)n(C)c(=O)c2c1C,.,.,.,0,107,103
CCOC(=O)C1C(=O)C=C(/C=C/c2ccc(N(C)C)cc2)CC1c1ccccc1 (configuration not stated),-32,0,16,51*,42*,129
COCCSc1nnc(NC(=O)C(C)(C)C)s1,6,0,1,-4,92,92
O=C(CC1C(=O)NCCN1Cc1c(F)cccc1Cl)NCCCn1cccn1 (configuration not stated),.,.,.,-2,98,94
CCCCN(C)CCNC(=O)c1cc(-c2cccnc2)nc2ccc(S(=O)(=O)N3CCC(C)CC3)cc12,.,.,.,14,136*,103
Cc1ccccc1C(=O)Nc1nnc(-c2ccc(F)cc2)o1,70*,1,4,12,115,111
COc1ccccc1N1C(=O)C(Cl)=C(Nc2ccccc2O)C1=O,52,3,10,-12,79,92
Cc1cc(NCCCn2ccnc2)n2nc(-c3ccc(Cl)cc3)cc2n1,4,1,11,-4,111,102
CCOC(=O)c1sc2nccc(OC)c2c1N=CNOC,-4,1,5,-5,94,102
COc1ccc(Cn2c(O)c(C=Nc3ccc(O)cc3)c3ccccc3c2=O)cc1,64*,4,-1,-1,101,109
COC(=O)NNC(=O)c1ccccc1OC,0,0,18,2,100,101
CC(C)c1ccc(NC(=S)NCc2cccs2)cc1,67*,0,0,-2,95,97
CCOC(=O)C1CCCN(C(=O)/C(=C/c2ccco2)NC(=O)c2ccccc2)C1 (configuration not stated),.,.,.,-5,92,98
Cn1c(N/N=C/c2cc3ccccc3nc2Cl)nc2ccccc21,69*,0,-3,6,100,107
O=c1nc(N/N=C/c2ccccn2)cn[nH]1,18,1,8,-18,4.0*[inhibitor],3.0*[inhibitor]
COC(=O)c1ccccc1NC(=O)/C=C/c1ccco1,8,-4,7,4,103,107
